Test results taken from ChEMBL document CHEMBL3734652, “Pyrrolo[3,4-c]pyridine-1,3(2H)-diones: A Novel Antimycobacterial Class Targeting Mycobacterial Respiration” (J Med Chem, 2015).
In brackets after ≈: the same amount, converted by molar mass.

What was measured:
[1] = test system: Mycobacterium tuberculosis; assay: Antimicrobial activity against Mycobacterium tuberculosis H37RvMA under GAST/Fe medium assessed as growth inhibition after 14 days by alamar blue assay; assay type: functional; conditions: 336 h
Outline: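 Broth microdilution in GAST/Fe medium against fully virulent Mtb H37RvMa or its derived strains (cytochrome bd oxidase deletion ΔcydKO; qcrB Ala317Thr point mutant). Plates were incubated 14 days, growth was read by Alamar Blue, and MIC90 was taken as the potency value.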

[2] = Kinetic solubility in FaSSIF at pH 6.5 after 2 hours at 25 degC by shake flask method; assay type: physicochemical; conditions: read-out: Kinetic_solubility
[3] = Metabolic stability in human liver microsomes assessed as residual compound at 0.1 uM after 30 mins by LC-MS/MS method in presence or absence of NADPH; assay type: ADME; conditions: read-out: Stability
[4] = Metabolic stability in rat liver microsomes assessed as residual compound at 0.1 uM after 30 mins by LC-MS/MS method in presence or absence of NADPH; assay type: ADME; conditions: read-out: Stability
[5] = Metabolic stability in mouse liver microsomes assessed as residual compound at 0.1 uM after 30 mins by LC-MS/MS method in presence or absence of NADPH; assay type: ADME; conditions: read-out: Stability
[6] = test system: Liver; assay: Drug level in BALB/c mouse liver microsomes treated with 7-Amino-2-benzyl-4-methyl-6-(3-methyl-1,2,4-oxadiazol-5-yl)-1H-pyrrolo[3,4-c]pyridine-1,3(2H)-dione at 10 uM after 1 hr by LC-MS analysis; assay type: ADME
[7] = test system: Plasma; assay: Drug metabolism in C57/BL6 mouse plasma treated with 7-Amino-2-benzyl-4-methyl-6-(3-methyl-1,2,4-oxadiazol-5-yl)-1H-pyrrolo[3,4-c]pyridine-1,3(2H)-dione by LC-MS analysis; assay type: ADME, cell-free
[8] = test system: Vero; assay: Cytotoxicity against African green monkey Vero cells assessed as cell viability by MTT assay; assay type: cell-based; conditions: Chlorocebus sabaeus
Outline: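 VERO kidney epithelial cells from African green monkey were exposed to compounds at concentrations up to 100 μM, and IC₅₀ was reported.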

SMILES: Cc1noc(-c2nc(C)c3c(c2N)C(=O)N(Cc2ccc(C(F)(F)F)cc2)C3=O)n1
- MIC90 [1]: 20 µM (≈ 8.35 µg/mL)
- solubility kinetic at 2 h [2]: < 5 µM

SMILES: Cc1noc(-c2nc(C)c3c(c2N)C(=O)N(Cc2ccc(OC(F)F)cc2)C3=O)n1
- MIC90 [1]: < 0.156 µM
- solubility kinetic at 2 h [2]: < 5 µM

SMILES: COc1ccccc1CN1C(=O)c2c(C)nc(-c3nc(C)no3)c(N)c2C1=O
- MIC90 [1]: 0.31 µM (≈ 0.118 µg/mL)
- solubility kinetic at 2 h [2]: < 5 µM

SMILES: Cc1noc(-c2nc(C)c3c(c2N)C(=O)N(Cc2ccc(N4CCCC4=O)cc2)C3=O)n1
- MIC90 [1]: > 160 µM
- solubility kinetic at 2 h [2]: < 5 µM

SMILES: Cc1nc(C#N)c(N)c2c1C(=O)N(Cc1ccccc1)C2=O
- MIC90 [1]: > 160 µM
- solubility kinetic at 2 h [2]: < 5 µM
- remaining at 0.5 h, 0.1 µM [3]: 98%
- remaining at 0.5 h, 0.1 µM [4]: 100%
- remaining at 0.5 h, 0.1 µM [5]: 99%

SMILES: Cc1noc(-c2nc(C)c3c(c2N)C(=O)N(Cc2ccc(Cl)cc2)C3=O)n1
- MIC90 [1]: 0.62 µM (≈ 0.238 µg/mL)
- solubility kinetic at 2 h [2]: < 5 µM

SMILES: Cc1noc(-c2nc(C)c3c(c2N)C(=O)N(Cc2ccccc2C(F)(F)F)C3=O)n1
- MIC90 [1]: > 160 µM
- solubility kinetic at 2 h [2]: < 5 µM

SMILES: COc1ccc(CN2C(=O)c3c(C)nc(-c4nc(C)no4)c(N)c3C2=O)cc1
- MIC90 [1]: < 0.156 µM
- solubility kinetic at 2 h [2]: < 5 µM

SMILES: Cc1nc(C(N)=O)c(N)c2c1C(=O)N(Cc1ccccc1)C2=O
- MIC90 [1]: > 160 µM
- solubility kinetic at 2 h [2]: < 5 µM
- Drug metabolism [6]: metabolite_detected
- Drug metabolism [7]: metabolite_detected

SMILES: Cc1noc(-c2nc(C)c3c(c2N)C(=O)N(Cc2ccc(N(C)C)cc2)C3=O)n1
- MIC90 [1]: 20 µM (≈ 7.85 µg/mL)
- solubility kinetic at 2 h [2]: 7.4 µM (≈ 2.9 µg/mL)

SMILES: Cc1noc(-c2nc(C)c3c(c2N)C(=O)N(Cc2cccc(F)c2)C3=O)n1
- MIC90 [1]: < 0.156 µM
- solubility kinetic at 2 h [2]: < 5 µM

SMILES: Cc1noc(-c2nc(C)c3c(c2N)C(=O)N(Cc2ccc(Cl)cn2)C3=O)n1
- MIC90 [1]: 2.5 µM (≈ 0.962 µg/mL)
- solubility kinetic at 2 h [2]: < 5 µM

SMILES: CCOC(=O)c1nc(C)c2c(c1N)C(=O)N(c1ccccc1)C2=O
- MIC90 [1]: > 160 µM
- solubility kinetic at 2 h [2]: 5 µM (≈ 1.63 µg/mL)

SMILES: COC(=O)c1nc(C)c2c(c1N)C(O)N(Cc1ccccc1)C2=O (centres undefined)
- MIC90 [1]: 2.5 µM (≈ 0.818 µg/mL)
- solubility kinetic at 2 h [2]: 200 µM (≈ 65.5 µg/mL)
- remaining at 0.5 h, 0.1 µM [3]: 55%
- remaining at 0.5 h, 0.1 µM [4]: 70%
- remaining at 0.5 h, 0.1 µM [5]: 69%
- IC50 [8]: > 100 µM

SMILES: CO[C@H]1/C=C/O[C@@]2(C)Oc3c(C)c(O)c4c(O)c(c(/C=N/N5CCN(C)CC5)c(O)c4c3C2=O)NC(=O)/C(C)=C\C=C\[C@H](C)[C@H](O)[C@@H](C)[C@@H](O)[C@@H](C)[C@H](OC(C)=O)[C@@H]1C [RIFAMPIN]
- MIC90 [1]: 0.009 µM (≈ 0.00741 µg/mL)

SMILES: Cc1noc(-c2nc(C)c3c(c2N)C(=O)N(Cc2ccccc2F)C3=O)n1
- MIC90 [1]: 0.3 µM (≈ 0.11 µg/mL)
- solubility kinetic at 2 h [2]: < 5 µM

SMILES: CNC(=O)c1nc(C)c2c(c1N)C(=O)N(Cc1ccccc1)C2=O
- MIC90 [1]: > 160 µM
- solubility kinetic at 2 h [2]: 41 µM (≈ 13.3 µg/mL)

SMILES: Cc1noc(-c2nc(C)c3c(c2N)C(=O)N(Cc2ccc(S(C)(=O)=O)cc2)C3=O)n1
- MIC90 [1]: 0.31 µM (≈ 0.133 µg/mL)
- solubility kinetic at 2 h [2]: < 5 µM

SMILES: Cc1nc(C(=O)N(C)C)c(N)c2c1C(=O)N(Cc1ccccc1)C2=O
- MIC90 [1]: > 160 µM
- solubility kinetic at 2 h [2]: 172 µM (≈ 58.2 µg/mL)
- remaining at 0.5 h, 0.1 µM [3]: 72%
- remaining at 0.5 h, 0.1 µM [4]: 51%
- remaining at 0.5 h, 0.1 µM [5]: 47%
- IC50 [8]: > 100 µM

SMILES: Cc1nc(-c2nc(C(F)(F)F)no2)c(N)c2c1C(=O)N(Cc1ccccc1)C2=O
- MIC90 [1]: 20 µM (≈ 8.07 µg/mL)
- solubility kinetic at 2 h [2]: < 5 µM
- remaining at 0.5 h, 0.1 µM [3]: 100%
- remaining at 0.5 h, 0.1 µM [4]: 83%
- remaining at 0.5 h, 0.1 µM [5]: 20%
- IC50 [8]: > 100 µM

SMILES: CCCOC(=O)c1nc(C)c2c(c1N)C(=O)N(Cc1ccccc1)C2=O
- MIC90 [1]: < 0.156 µM
- solubility kinetic at 2 h [2]: < 5 µM
- remaining at 0.5 h, 0.1 µM [3]: 3.4%
- remaining at 0.5 h, 0.1 µM [4]: 3.3%
- remaining at 0.5 h, 0.1 µM [5]: 8.8%

SMILES: Cc1noc(-c2nc(C)c3c(c2N)C(=O)N(CC2CCOCC2)C3=O)n1
- MIC90 [1]: 20 µM (≈ 7.15 µg/mL)
- solubility kinetic at 2 h [2]: 5.7 µM (≈ 2.04 µg/mL)

SMILES: Cc1noc(-c2nc(C)c3c(c2N)C(=O)N(Cc2ccc(SC(F)(F)F)cc2)C3=O)n1
- MIC90 [1]: 1.2 µM (≈ 0.539 µg/mL)
- solubility kinetic at 2 h [2]: < 5 µM

SMILES: CCOC(=O)c1ncc2c(c1N)C(=O)N(Cc1ccccc1)C2=O
- MIC90 [1]: 20 µM (≈ 6.51 µg/mL)

SMILES: Cc1nc(C(=O)NC#N)c(N)c2c1C(=O)N(Cc1ccccc1)C2=O
- MIC90 [1]: > 160 µM
- solubility kinetic at 2 h [2]: 185 µM (≈ 62 µg/mL)
- remaining at 0.5 h, 0.1 µM [3]: 99%
- remaining at 0.5 h, 0.1 µM [4]: 92%
- remaining at 0.5 h, 0.1 µM [5]: 95%
- Drug metabolism [6]: metabolite_detected
- Drug metabolism [7]: metabolite_detected

SMILES: Cc1nc(C(=O)NO)c(N)c2c1C(=O)N(Cc1ccccc1)C2=O
- MIC90 [1]: > 160 µM
- remaining at 0.5 h, 0.1 µM [3]: 80%
- remaining at 0.5 h, 0.1 µM [4]: 46%
- remaining at 0.5 h, 0.1 µM [5]: 58%

SMILES: Cc1nnc(-c2nc(C)c3c(c2N)C(=O)N(Cc2ccccc2)C3=O)o1
- MIC90 [1]: > 160 µM
- solubility kinetic at 2 h [2]: < 5 µM
- remaining at 0.5 h, 0.1 µM [3]: 63%
- remaining at 0.5 h, 0.1 µM [4]: 50%
- remaining at 0.5 h, 0.1 µM [5]: 57%
- IC50 [8]: > 100 µM

SMILES: Cc1noc(-c2nc(C)c3c(c2N)C(=O)N(Cc2cccc(C(F)(F)F)c2)C3=O)n1
- MIC90 [1]: < 0.156 µM
- solubility kinetic at 2 h [2]: < 5 µM

SMILES: Cc1noc(-c2nc(C)c3c(c2N)C(=O)N(Cc2ccc(F)cc2)C3=O)n1
- MIC90 [1]: 0.31 µM (≈ 0.114 µg/mL)
- solubility kinetic at 2 h [2]: < 5 µM

SMILES: CCOC(=O)c1nc(C)c2c(c1N)C(=O)N(Cc1ccccc1)C2O (centres undefined)
- MIC90 [1]: 0.144 µM (≈ 0.0492 µg/mL)
- solubility kinetic at 2 h [2]: 41.5 µM (≈ 14.2 µg/mL)
- remaining at 0.5 h, 0.1 µM [3]: 99%
- remaining at 0.5 h, 0.1 µM [4]: 81%
- remaining at 0.5 h, 0.1 µM [5]: 89%
- IC50 [8]: > 100 µM

SMILES: Cc1noc(-c2nc(C)c3c(c2N)C(=O)N(Cc2ccc(Oc4ccc(F)cc4)cc2)C3=O)n1
- MIC90 [1]: < 0.156 µM
- solubility kinetic at 2 h [2]: 23.8 µM (≈ 10.9 µg/mL)

SMILES: COC(=O)c1nc(C)c2c(c1N)C(=O)N(Cc1ccccc1)C2=O
- MIC90 [1]: 0.15 µM (≈ 0.0488 µg/mL)
- solubility kinetic at 2 h [2]: 7.4 µM (≈ 2.41 µg/mL)

SMILES: Cc1noc(-c2nc(C)c3c(c2N)C(=O)N(Cc2ccc(C#N)cc2)C3=O)n1
- MIC90 [1]: > 160 µM
- solubility kinetic at 2 h [2]: < 5 µM

SMILES: Cc1noc(-c2nc(C)c3c(c2N)C(=O)N(C(C)c2ccccc2)C3=O)n1 (centres undefined)
- MIC90 [1]: 1.25 µM (≈ 0.454 µg/mL)
- solubility kinetic at 2 h [2]: 10.9 µM (≈ 3.96 µg/mL)

SMILES: Cc1noc(-c2nc(C)c3c(c2N)C(=O)N(Cc2ccc(CO)cc2)C3=O)n1
- MIC90 [1]: 0.62 µM (≈ 0.235 µg/mL)
- solubility kinetic at 2 h [2]: < 5 µM

SMILES: Cc1noc(-c2nc(C)c3c(c2N)C(=O)N(CC2CCNCC2)C3=O)n1
- MIC90 [1]: > 160 µM
- solubility kinetic at 2 h [2]: 160 µM (≈ 57 µg/mL)

SMILES: Cc1noc(-c2nc(C)c3c(c2N)C(=O)N(Cc2ccc(C(N)=O)cc2)C3=O)n1
- MIC90 [1]: > 160 µM
- solubility kinetic at 2 h [2]: < 5 µM

SMILES: Cc1noc(-c2nc(C)c3c(c2N)C(=O)N(Cc2ccc(Br)cc2)C3=O)n1
- MIC90 [1]: < 0.156 µM
- solubility kinetic at 2 h [2]: < 5 µM

SMILES: Cc1noc(-c2nc(C)c3c(c2N)C(=O)N(Cc2ccccc2Cl)C3=O)n1
- MIC90 [1]: 1.25 µM (≈ 0.48 µg/mL)
- solubility kinetic at 2 h [2]: < 5 µM

SMILES: Cc1noc(-c2nc(C)c3c(c2N)C(=O)N(Cc2ccc(-n4cccn4)cc2)C3=O)n1
- MIC90 [1]: 40 µM (≈ 16.6 µg/mL)
- solubility kinetic at 2 h [2]: < 5 µM

SMILES: Cc1noc(-c2nc(C)c3c(c2N)C(=O)N(Cc2ccncc2)C3=O)n1
- MIC90 [1]: 20 µM (≈ 7.01 µg/mL)
- solubility kinetic at 2 h [2]: 26.4 µM (≈ 9.25 µg/mL)

SMILES: Cc1nc(C(=O)OC2CC2)c(N)c2c1C(=O)N(Cc1ccccc1)C2=O
- MIC90 [1]: 1.25 µM (≈ 0.439 µg/mL)
- solubility kinetic at 2 h [2]: 202 µM (≈ 71 µg/mL)
- remaining at 0.5 h, 0.1 µM [3]: 61%
- remaining at 0.5 h, 0.1 µM [4]: 9.6%
- remaining at 0.5 h, 0.1 µM [5]: 36%

SMILES: Cc1noc(-c2nc(C)c3c(c2N)C(=O)N(Cc2ccc(OC(F)(F)F)cc2)C3=O)n1
- MIC90 [1]: 0.62 µM (≈ 0.269 µg/mL)
- solubility kinetic at 2 h [2]: < 5 µM

SMILES: Cc1noc(-c2nc(C)c3c(c2N)C(=O)N(Cc2ccc(-c4ccncc4)cc2)C3=O)n1
- MIC90 [1]: 160 µM (≈ 68.2 µg/mL)
- solubility kinetic at 2 h [2]: < 5 µM
